ChEMBL document CHEMBL1240362, “Intrapulmonary pharmacokinetics of S-013420, a novel bicyclolide antibacterial, in healthy Japanese subjects” (Antimicrob Agents Chemother, 2010)
≈ marks a conversion by molar mass, not a printed value.

Assays:
[1] = AUC (0 to 24 hrs) in plasma of healthy human at 400 mg, po administered as single dose by linear trapezoidal method
Streptococcus pyogenes = experiment: Antimicrobial activity against Streptococcus pyogenes; type: functional
Homo sapiens [2] = experiment: Toxicity in healthy human assessed as neutrophil count in bronchoalveolar fluid at […], po administered as single dose after 8 hrs; type: organism-based, Lung; set-up: route oral; conditions: in vivo
How it was run: (§1)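 Healthy Japanese male never-smokers, aged 20 to 45 years with normal BMI, got one open-label oral 400 mg suspension dose. Four subjects per time group had one fiber-optic bronchoscopic BAL at the assigned post-dose time. The first aliquot was discarded and the last three were pooled. BAL fluid was held on ice and spun at 400 × g for 5 min at 4°C. Pellet cells were counted by hemocytometer, with a differential count on a stained cytocentrifuge preparation.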

Homo sapiens [3] = experiment: Toxicity in healthy human assessed as lymphocytes count in bronchoalveolar fluid at […], po administered as single dose after 24 hrs; type: organism-based, Lung; set-up: route oral; conditions: in vivo
How it was run: as §1

[4] = Drug level in alveolar macrophages of healthy human at […], po administered as single dose after 4 hrs; type: ADME, organism-based, Macrophage; set-up: route oral; conditions: read-out: Drug uptake
How it was run: (§2)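 One oral 400 mg suspension dose; four volunteers lavaged at each time (2-24 h). Cell pellet from the pooled 2nd-4th aspirates was counted (hemocytometer, stained cytospin differential). Drug in cell suspension measured by HPLC, divided by AM volume assuming 2.42 μl/10^6 cells. Cmax and Tmax are model-independent, based on mean concentrations at each time.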

Homo sapiens [5] = experiment: Toxicity in healthy human assessed as alveolar macrophage count in bronchoalveolar fluid at 400 mg, po administered as single dose after 6 hrs; conditions: in vivo
Homo sapiens [6] = experiment: Toxicity in healthy human assessed as alveolar macrophage count in bronchoalveolar fluid at 400 mg, po administered as single dose after 8 hrs; conditions: in vivo
[7] = Ratio of AUC (0 to 24 hrs) in […] healthy epithelial lining fluid to MIC90 for erythromycin-susceptible Staphylococcus aureus; type: functional
Homo sapiens [8] = experiment: Toxicity in healthy human assessed as eosinophil count in bronchoalveolar fluid at 400 mg, po administered as single dose after 12 hrs; conditions: in vivo
[9] = Ratio of AUC (0 to 24 hrs) in plasma of healthy human to MIC90 for erythromycin-susceptible Staphylococcus aureus; type: functional
[10] = Ratio of AUC (0 to 24 hrs) in plasma of healthy human to MIC90 for Haemophilus influenzae; type: functional
Homo sapiens [11] = experiment: Toxicity in healthy human assessed as eosinophil count in bronchoalveolar fluid at 400 mg, po administered as single dose after 10 hrs; conditions: in vivo
Homo sapiens [12] = experiment: Toxicity in healthy human assessed as lymphocytes count in bronchoalveolar fluid at […], po administered as single dose after 10 hrs; type: organism-based, Lung; set-up: route oral; conditions: in vivo
How it was run: as §1

[13] = Ratio of drug level in epithelial lining fluid to plasma in healthy human at […] administered as single dose after 8 hrs; type: ADME, organism-based; set-up: route oral; conditions: po
How it was run: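 For each subject, ELF or AM drug level after the single oral 400 mg dose is divided by the plasma level sampled at the BAL time (2-24 h). Ratios are summarized per four-subject group.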

[14] = Drug level in alveolar macrophages of healthy human at […], po administered as single dose after 10 hrs; type: ADME, organism-based, Macrophage; set-up: route oral; conditions: read-out: Drug uptake
How it was run: as §2

[15] = Tmax in epithelial lining fluid of healthy human at 400 mg, po administered as single dose
Homo sapiens [16] = experiment: Toxicity in healthy human assessed as neutrophil count in bronchoalveolar fluid at […], po administered as single dose after 12 hrs; type: organism-based, Lung; set-up: route oral; conditions: in vivo
How it was run: as §1

Homo sapiens [17] = experiment: Toxicity in healthy human assessed as lymphocytes count in bronchoalveolar fluid at […], po administered as single dose after 8 hrs; type: organism-based, Lung; set-up: route oral; conditions: in vivo
How it was run: as §1

[18] = Plasma concentration in healthy human at […], po after 24 hrs; type: ADME, organism-based; set-up: route oral
How it was run: (§3)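 Healthy nonsmoking Japanese men, 20-45 y, given one oral 400 mg suspension dose. Blood drawn at 0-72 h, spun at 1,600 × g for 10 min at 4°C, plasma kept at −20°C. Drug measured by validated LC/MS/MS, linear 0.005-5 μg/ml. Values are mean ± SD, n = 28. Cmax, Tmax and t1/2,z are model-independent; AUC0-24 by trapezoidal method.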

[19] = Plasma concentration in healthy human at […], po after 4 hrs; type: ADME, organism-based; set-up: route oral
How it was run: as §3

[20] = Plasma concentration in healthy human at […], po after 12 hrs; type: ADME, organism-based; set-up: route oral
How it was run: as §3

Haemophilus influenzae = experiment: Antimicrobial activity against Haemophilus influenzae; type: functional
Homo sapiens [21] = experiment: Toxicity in healthy human assessed as neutrophil count in bronchoalveolar fluid at […], po administered as single dose after 2 hrs; type: organism-based, Lung; set-up: route oral; conditions: in vivo
How it was run: as §1

[22] = Ratio of drug level in alveolar macrophages to plasma in healthy human at 400 mg, po administered as single dose after 12 hrs
Homo sapiens [23] = experiment: Toxicity in healthy human assessed as eosinophil count in bronchoalveolar fluid at 400 mg, po administered as single dose after 6 hrs; conditions: in vivo
Homo sapiens [24] = experiment: Toxicity in healthy human assessed as alveolar macrophage count in bronchoalveolar fluid at 400 mg, po administered as single dose after 10 hrs; conditions: in vivo
[25] = Plasma concentration in healthy human at […], po after 6 hrs; type: ADME, organism-based; set-up: route oral
How it was run: as §3

[26] = Drug level in epithelial lining fluid of healthy human at […] administered as single dose after 2 hrs; type: ADME, organism-based; set-up: route oral; conditions: po, read-out: Drug uptake
How it was run: (§4)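 Four healthy male volunteers per BAL time (2-24 h) after one oral 400 mg suspension dose. Single bronchoscopic lavage; first aliquot discarded, next three pooled. Supernatant separated at 400 × g, 5 min, 4°C, and drug assayed by LC/MS/MS. ELF level = CBAL × urea plasma/urea BAL, with urea corrected for blood contamination via RBC ratio. PK parameters are model-independent, based on the mean concentration at each time.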

[27] = Drug level in epithelial lining fluid of healthy human at […], po administered as single dose after 4 hrs; type: ADME, organism-based; set-up: route oral; conditions: read-out: Drug uptake
How it was run: as §4

[28] = Drug level in epithelial lining fluid of healthy human at […], po administered as single dose after 12 hrs; type: ADME, organism-based; set-up: route oral; conditions: read-out: Drug uptake
How it was run: as §4

Homo sapiens [29] = experiment: Toxicity in healthy human assessed as other cellular fractions in bronchoalveolar fluid at […], po administered as single dose after 24 hrs; type: organism-based, Lung; set-up: route oral; conditions: in vivo
How it was run: as §1

[30] = Ratio of AUC (0 to 24 hrs) in plasma of healthy human to MIC90 for Moraxella catarrhalis; type: functional
[31] = Ratio of epithelial lining fluid AUC (0 to 24 hrs) to plasma AUC (0 to 24 hrs) in healthy human at 400 mg, po administered as single dose
[32] = Ratio of drug level in alveolar macrophages to plasma in healthy human at 400 mg, po administered as single dose after 6 hrs
[33] = Drug level in epithelial lining fluid of healthy human at […], po administered as single dose after 10 hrs; type: ADME, organism-based; set-up: route oral; conditions: read-out: Drug uptake
How it was run: as §4

[34] = Tmax in plasma of healthy human at 400 mg, po administered as single dose

Q: With CC[C@H]1OC(=O)[C@H](C)C(=O)[C@H](C)[C@@H](O[C@@H]2O[C@H](C)C[C@H](N(C)C)[C@H]2O)[C@@]2(C)C[C@@H](C)/C(=N\C(C)=O)[C@H](C)[C@@H](OC/C(=N\OCc3ccc(-n4cccn4)nc3)CO2)[C@]1(C)O [MODITHROMYCIN] as the compound, how does the AUC(0-t) at 24 h [1] read?
A: 10500 ng·h/mL

Q: What about the MIC90 (Streptococcus pyogenes) of the same compound?
A: ≤ 0.063 µg/mL

Q: And the Activity (Homo sapiens [2])?
A: 0.1%

Q: And the Activity (Homo sapiens [3])?
A: 10.8%

Q: What about the concentration at 4 h [4] of the same compound?
A: 116000 ng/mL

Q: And the Activity (Homo sapiens [5])?
A: 86.9%

Q: And the Activity (Homo sapiens [6])?
A: 90.4%

Q: What about the RatioAUC/MIC [7] of the same compound?
A: 849.6

Q: What about the Activity (Homo sapiens [8]) of the same compound?
A: 0.9%

Q: What about the RatioAUC/MIC [9] of the same compound?
A: 41.8

Q: And the RatioAUC/MIC [10]?
A: 1.3

Q: What about the Activity (Homo sapiens [11]) of the same compound?
A: 0.1%

Q: And the Activity (Homo sapiens [12])?
A: 13.6%

Q: And the Kp at 8 h [13]?
A: 25.9

Q: What about the concentration at 10 h [14] of the same compound?
A: 108000 ng/mL

Q: What about the Tmax [15] of the same compound?
A: 2 h

Q: And the Activity (Homo sapiens [16])?
A: 0%

Q: What about the Activity (Homo sapiens [17]) of the same compound?
A: 9.3%

Q: What about the concentration at 24 h [18] of the same compound?
A: 315 ng/mL

Q: What about the concentration at 4 h [19] of the same compound?
A: 575 ng/mL

Q: What about the concentration at 12 h [20] of the same compound?
A: 424 ng/mL

Q: What about the MIC90 (Haemophilus influenzae) of the same compound?
A: 8 µg/mL (≈ 9.51 µM)

Q: And the Activity (Homo sapiens [21])?
A: 0%

Q: What about the Kp at 12 h [22] of the same compound?
A: 406

Q: What about the Activity (Homo sapiens [23]) of the same compound?
A: 0%

Q: What about the Activity (Homo sapiens [24]) of the same compound?
A: 85.8%

Q: And the concentration at 6 h [25]?
A: 540 ng/mL

Q: What about the concentration at 2 h [26] of the same compound?
A: 16700 ng/mL

Q: What about the concentration at 4 h [27] of the same compound?
A: 13700 ng/mL

Q: What about the concentration at 12 h [28] of the same compound?
A: 5800 ng/mL

Q: What about the Activity (Homo sapiens [29]) of the same compound?
A: 0%

Q: What about the RatioAUC/MIC [30] of the same compound?
A: 20.9

Q: What about the Kp [31] of the same compound?
A: 20.3

Q: And the Kp at 6 h [32]?
A: 183

Q: And the concentration at 10 h [33]?
A: 10000 ng/mL

Q: And the Tmax [34]?
A: 2.27 h
